Entries after “also recorded” stand apart in the source; their conditions may differ.
Legend:
[1] = target: mushroom tyrosinase (Agaricus bisporus, UniProt C7FF04); test: Kinetic analysis of the inhibition of tyrosinase; type: biochemical; conditions: Lineweaver-Burk plots, L-DOPA
[2] = tested on: pigmentation of zebrafish; test: In vivo depigmentation assay in zebrafish; parameters: species or system zebrafish (Danio rerio); conditions: zebrafish embryos, 50 µM, 9 to 72 hpf
In short: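 Synchronized embryos from wild-type adults (kept at 28.5°C, 14 h light/10 h dark) were placed 2–3 per well in E3 medium (NaCl 5 mM, KCl 0.17 mM, CaCl2 0.33 mM, MgSO4 0.33 mM). […] Dechorionated embryos were anesthetized with MS-222, mounted in 1% methyl cellulose and photographed by stereomicroscope. Pigmentation was quantified by pixel measurement.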

[3] = tested on: melanin contents in zebrafish embryos; test: Determination of melanin contents in zebrafish; type: in vivo, zebrafish (Danio rerio); conditions: 50 µM, 72 hpf

mushroom tyrosinase, sequence (C7FF04 1-392 limits assumed): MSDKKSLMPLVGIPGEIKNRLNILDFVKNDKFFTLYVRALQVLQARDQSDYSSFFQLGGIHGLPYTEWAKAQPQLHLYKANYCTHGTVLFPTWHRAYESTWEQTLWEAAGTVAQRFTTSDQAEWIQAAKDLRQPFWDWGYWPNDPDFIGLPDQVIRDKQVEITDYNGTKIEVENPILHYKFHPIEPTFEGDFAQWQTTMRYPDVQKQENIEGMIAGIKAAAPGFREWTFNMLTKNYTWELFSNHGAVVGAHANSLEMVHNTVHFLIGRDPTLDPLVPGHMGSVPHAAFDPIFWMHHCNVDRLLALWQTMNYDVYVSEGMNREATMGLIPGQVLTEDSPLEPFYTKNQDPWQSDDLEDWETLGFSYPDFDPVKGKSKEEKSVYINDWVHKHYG

Compound | Inhibition type [1] | pigmentation level (decreased to) [2] | melanin contents [3]
Cc1ccc(C(C)C)cc1NC(=O)COC(=O)/C=C/c1ccccc1 [6a, 2-[2-methyl-5-(propan-2-yl)anilino]-2-oxoethyl (2E)-3-phenylprop-2-enoate] | mixed-type inhibition |  | 
Cc1ccc(C(C)C)cc1NC(=O)COC(=O)/C=C/c1ccccc1O [6b, 2-[2-methyl-5-(propan-2-yl)anilino]-2-oxoethyl (2E)-3-(2-hydroxyphenyl)prop-2-enoate] | mixed-type inhibition |  | 
O=c1cc(CO)occ1O [Kojic acid] |  | 24.2% | only slightly reduced the melanin contents
Cc1ccc(C(C)C)cc1NC(=O)COC(=O)c1ccc(O)cc1O [4c, 2-[2-methyl-5-(propan-2-yl)anilino]-2-oxoethyl 2,4-dihydroxybenzoate] | non-competitive inhibition; also recorded: non-competitively |  | 
